Common to all, as to format: functional
Assay [1] deals with MCF7. The assay can be described thus: Cytotoxicity against human MCF7 cells at 10 uM after 48 hrs. The following applies: MCF7, 48 h. In short, it runs like this:
(§1)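 SRB growth assay. DMSO stock (1 × 10^-2 M) diluted in RPMI-1640 (2 mM glutamine, pH 7.4, 10% FCS, antibiotics). Trypsinized subconfluent cells with >97% viability (trypan blue) seeded at 10^5 cells/ml and grown 24 h, then exposed to compound 48 h at 37 °C, 5% CO2. Fixed with TCA at 4 °C for 1 h, stained with 0.4% SRB, solubilized in 0.01 M Tris pH 10.4, OD read at 540 nm. Run in triplicate; mean of three experiments.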

Assay [2] has as its system DU-145. Put plainly: Cytotoxicity against human DU145 cells at 10 uM after 48 hrs. The following applies: DU-145, 48 h. An outline of the steps:
as §1

Assay [3] has as its system SW-620. The assay can be described thus: Cytotoxicity against human SW620 cells at 10 uM after 48 hrs. The settings on record: SW-620, 48 h. In short, it runs like this: as §1
Assay [4] can be described thus: Cytotoxicity against human 502713 cells at 10 uM after 48 hrs. The following applies: Homo sapiens, 502713, 48 h. An outline of the steps:
as §1

The subject of assay [5] is HT-29. Put plainly: Cytotoxicity against human HT29 cells at 10 uM after 48 hrs. The settings on record: HT-29, 48 h. An outline of the steps: as §1

Here are results for 18 compounds from ChEMBL document CHEMBL1138253, “Cytotoxic and apoptotic activities of novel amino analogues of boswellic acids” (2007).

The structures appear in SMILES notation.

The inhibition is the percentage by which the read-out fell short of the control. Turning to `C[C@H]1[C@H](C)CC[C@]2(C)CC[C@]3(C)C(=CC[C@@H]4[C@@]5(C)CC[C@@H](O)[C@](C)(C(=O)O)[C@@H]5CC[C@]43C)[C@H]12` [BOSWELLIC ACID], the inhibition at 10 µM is 18% in assay [1]; 0% in assay [2]; 2% in assay [3]; 24% in assay [4]; 15% in assay [5].

`CC(=O)O[C@@H]1CC[C@@]2(C)[C@@H](CC[C@]3(C)[C@@H]2C(=O)C=C2[C@@H]4[C@@H](C)[C@H](C)CC[C@]4(C)CC[C@]23C)[C@@]1(C)N=C=O`: the inhibition at 10 µM in assay [1] was determined as 10%; in assay [2] it was 0%; in assay [3], 0%; in assay [4], 2%; in assay [5], 0%.

As for `CC(=O)O[C@H]1CC[C@@]2(C)[C@@H](CC[C@]3(C)[C@@H]2CC=C2[C@@H]4[C@@H](C)[C@H](C)CC[C@]4(C)CC[C@]23C)[C@@]1(C)N=C=O`, the inhibition at 10 µM in assay [1] worked out at 50%; in assay [2] it was 18%; in assay [3], 6%; in assay [4], 3%; in assay [5], 2%.

As for `CCC(=O)N[C@@]1(C)[C@@H](OC(=O)CC)CC[C@@]2(C)[C@H]1CC[C@]1(C)[C@@H]2CC=C2[C@@H]3[C@@H](C)[C@H](C)CC[C@]3(C)CC[C@]21C`, the inhibition at 10 µM came to 0% in assay [1]; 11% in assay [2]; 13% in assay [3]; 0% in assay [4]; 24% in assay [5].

Turning to `CC(=O)N[C@]1(C)[C@@H]2CC[C@]3(C)[C@H](CC=C4[C@@H]5[C@@H](C)[C@H](C)CC[C@]5(C)CC[C@]43C)[C@@]2(C)CC[C@H]1OC(C)=O`, the inhibition at 10 µM stood at 57% in assay [1]; 8% in assay [2]; 0% in assay [3]; 7% in assay [4]; 0% in assay [5].

Turning to `COC(=O)[C@]1(C)[C@@H]2CC[C@]3(C)[C@H](CC=C4[C@@H]5[C@@H](C)[C@H](C)CC[C@]5(C)CC[C@]43C)[C@@]2(C)CC[C@@H]1O`, the inhibition at 10 µM was found to be 0% in assay [1]; 0% in assay [2]; 12% in assay [3]; 9% in assay [4]; 0% in assay [5].

On to `COC(=O)[C@]1(C)[C@@H]2CC[C@]3(C)[C@H](C(=O)C=C4[C@@H]5[C@@H](C)[C@H](C)CC[C@]5(C)CC[C@]43C)[C@@]2(C)CC[C@@H]1O`, for which the inhibition at 10 µM in assay [1] was 0%; in assay [2] it was 0%; in assay [3], 11%; in assay [4], 10%; in assay [5] it was 3%.

In the case of `CCCC(=O)N[C@@]1(C)[C@@H](OC(=O)CCC)CC[C@@]2(C)[C@H]1CC[C@]1(C)[C@@H]2CC=C2[C@@H]3[C@@H](C)[C@H](C)CC[C@]3(C)CC[C@]21C`, the inhibition at 10 µM in assay [1] was found to be 0%; in assay [2] it was 0%; in assay [3], 21%; in assay [4] it was 14%; in assay [5], 0%.

With `CC(=O)N[C@]1(C)[C@@H]2CC[C@]3(C)[C@H](C(=O)C=C4[C@@H]5[C@@H](C)[C@H](C)CC[C@]5(C)CC[C@]43C)[C@@]2(C)CC[C@H]1OC(C)=O`, the inhibition at 10 µM stood at 62% in assay [1]; 9% in assay [2]; 0% in assay [3]; 20% in assay [4]; 0% in assay [5].

In the case of `CC(=O)N[C@@]1(C)[C@@H](OC(C)=O)CC[C@@]2(C)[C@H]1CC[C@]1(C)[C@@H]2CC=C2[C@@H]3[C@@H](C)[C@H](C)CC[C@]3(C)CC[C@]21C`, the inhibition at 10 µM in assay [1] came to 2%; in assay [2], 6%; in assay [3], 43%; in assay [4], 0%; in assay [5], 27%.

Take `CCCC(=O)N[C@]1(C)[C@@H]2CC[C@]3(C)[C@H](C(=O)C=C4[C@@H]5[C@@H](C)[C@H](C)CC[C@]5(C)CC[C@]43C)[C@@]2(C)CC[C@H]1OC(=O)CCC`: the inhibition at 10 µM in assay [1] came to 0%; in assay [2], 0%; in assay [3], 0%; in assay [4], 12%; in assay [5] it was 0%.

Take `C[C@H]1[C@H](C)CC[C@]2(C)CC[C@]3(C)C(=CC[C@@H]4[C@@]5(C)CC[C@H](O)[C@](C)(N)[C@@H]5CC[C@]43C)[C@H]12`: the inhibition at 10 µM is 0% in assay [1]; 16% in assay [2]; 63% in assay [3]; 23% in assay [4]; 51% in assay [5].

For the compound `COC(=O)[C@@]1(C)[C@H](O)CC[C@@]2(C)[C@H]1CC[C@]1(C)[C@@H]2CC=C2[C@@H]3[C@@H](C)[C@H](C)CC[C@]3(C)CC[C@]21C`, the inhibition at 10 µM in assay [1] was 1%; in assay [2], 13%; in assay [3], 0%; in assay [4], 23%; in assay [5], 0%.

In the case of `CCC(=O)N[C@]1(C)[C@@H]2CC[C@]3(C)[C@H](C(=O)C=C4[C@@H]5[C@@H](C)[C@H](C)CC[C@]5(C)CC[C@]43C)[C@@]2(C)CC[C@H]1OC(=O)CC`, the inhibition at 10 µM worked out at 4% in assay [1]; 0% in assay [2]; 0% in assay [3]; 24% in assay [4]; 0% in assay [5].

As for `COC(=O)[C@@]1(C)C(=O)CC[C@]2(C)[C@H]3CC=C4[C@@H]5[C@@H](C)[C@H](C)CC[C@]5(C)CC[C@@]4(C)[C@]3(C)CC[C@@H]12`, the inhibition at 10 µM in assay [1] turned out to be 0%; in assay [2], 12%; in assay [3] it was 3%; in assay [4], 27%; in assay [5], 12%.

As to `COC(=O)[C@@]1(C)[C@H](O)CC[C@@]2(C)[C@H]1CC[C@]1(C)[C@@H]2C(=O)C=C2[C@@H]3[C@@H](C)[C@H](C)CC[C@]3(C)CC[C@]21C`, the inhibition at 10 µM was 0% in assay [1]; 12% in assay [2]; 1% in assay [3]; 19% in assay [4]; 0% in assay [5].

On to `C[C@H]1[C@H](C)CC[C@]2(C)CC[C@]3(C)C(=CC(=O)[C@@H]4[C@@]5(C)CC[C@@H](O)[C@](C)(C(=O)O)[C@@H]5CC[C@]43C)[C@H]12` [11-KETO BOSWELLIC ACID], for which the inhibition at 10 µM in assay [1] is 0%; in assay [2], 0%; in assay [3] it was 7%; in assay [4] it was 0%; in assay [5], 7%.

As for `CC(=O)O[C@H]1CC[C@@]2(C)[C@@H](CC[C@]3(C)[C@@H]2C(=O)C=C2[C@@H]4[C@@H](C)[C@H](C)CC[C@]4(C)CC[C@]23C)[C@@]1(C)N=C=O`, the inhibition at 10 µM in assay [1] turned out to be 9%; in assay [2] it was 0%; in assay [3] it was 20%; in assay [4], 0%; in assay [5], 5%.
